Consider eight compounds from ChEMBL document CHEMBL2380301, “Chemotherapy of leishmaniasis. Part XII: design, synthesis and bioevaluation of novel triazole integrated phenyl heteroterpenoids as antileishmanial agents” (Bioorg Med Chem Lett, 2013).

Data set [1] has as its system Leishmania donovani. Description: Antileishmanial activity against amastigotes of Leishmania donovani assessed as inhibition of parasite growth at 40 uM after 72 hrs by luciferase reporter assay. In kind it is functional. A digest of the protocol: (§1)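 J-774A.1 murine macrophages (4 × 10³/well) were seeded and grown 24 h, then infected with luciferase-transfected L. donovani promastigotes (4 × 10⁴/well) that transformed intracellularly into amastigotes. Compounds at […] were added for 72 h. After supernatant removal, cells were taken up in PBS with Steady-Glo and luminescence read. Inhibition was calculated against untreated controls. IC50 is the mean of two independent experiments.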

The nature of data set [2]: Selectivity index, ratio of CC50 for african green monkey Vero cells to IC50 for amastigotes of Leishmania donovani. It is filed as functional. The procedure, abridged: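 Ratio of CC50 on Vero cells (72 h MTT) to IC50 on intramacrophage L. donovani amastigotes in luciferase-expressing J-774A.1 infections (72 h). Both values are means of two independent experiments.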

The test system of data set [3] is Leishmania donovani. Put plainly: Antileishmanial activity against amastigotes of Leishmania donovani assessed as inhibition of parasite growth after 72 hrs by luciferase reporter assay. In kind it is functional, organism-based. A digest of the protocol: as §1
Data set [4] can be described thus: Cytotoxicity against african green monkey Vero cells after 72 hrs by MTT assay. The following applies: chlorocebus sabaeus. It is filed as cell-based. The procedure, abridged:
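Vero monkey kidney […] were exposed to compounds for 72 h, and viable cells were detected with MTT by a modified Mosmann method. CC50 is the mean of two independent experiments.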

The test system of data set [5] is Leishmania donovani. Put plainly: Antileishmanial activity against Leishmania donovani infected in golden hamster assessed as inhibition of parasite multiplication at 50 mg/kg, ip qd for 5 days measured on day 7. In kind it is functional. The following applies: route intraperitoneal. A digest of the protocol: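 Inbred golden hamsters of either sex, 40–45 g, infected intracardiacally with 1 × 10⁷ L. donovani amastigotes per animal. Dosing was 50 mg/kg ip for 5 days. Biopsies were taken on day 7 after the last dose and amastigotes counted by Giemsa staining. Counts were compared between treated and untreated animals and with the initial count in treated animals, and expressed as per cent inhibition.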

With `CC1=C(/C=C/C2=NN(c3ccc(F)cc3)C(c3ccc(-n4cncn4)cc3)C2)C(C)(C)CCC1` (centres undefined), in the data set on Leishmania donovani [1], the inhibition at 40 µM turned out to be 98.7%. Moreover, the “Ratio CC50/IC50” value in data set [2] was determined as 5. For the same compound, in the data set on Leishmania donovani [3], the IC50 came to 12.4 µM. For the same compound, the half-maximal cytotoxic concentration (CC50) at 72 h in data set [4] worked out at 58.6 µM.
Turning to `CC1=CCCC(C)(C)C1/C=C/C1=NN(c2ccccc2)C(c2ccc(-n3cncn3)cc2)C1` (centres undefined), the inhibition at 40 µM in the data set with Leishmania donovani [1] was determined as 98%. The “Ratio CC50/IC50” value in data set [2] amounted to 32. The inhibition in vivo at 50 mg/kg with Leishmania donovani [5] was determined as 58%. The IC50 in the data set on Leishmania donovani [3] amounted to 9.2 µM. The CC50 at 72 h in data set [4] is 296 µM.
As for `CC1=C(/C=C/C(=O)/C=C/c2ccc(-n3cncn3)cc2)C(C)(C)CCC1`, the inhibition at 40 µM in the data set with Leishmania donovani [1] came out at 100%. Besides, in data set [2], the “Ratio CC50/IC50” value came out at 5. Besides, the IC50 with Leishmania donovani [3] came to 15.3 µM. The same compound had a CC50 at 72 h in data set [4] of 72.4 µM.
In the same order, the values of `CC1=CCCC(C)(C)C1/C=C/C1=NN(c2ccc(F)cc2)C(c2ccc(-n3cncn3)cc2)C1` (centres undefined) are 90.5%, 4, 16.9 µM and 72.2 µM.
As to `Clc1ccc(COC(Cn2ccnc2)c2ccc(Cl)cc2Cl)c(Cl)c1` (centres undefined) [MICONAZOLE], the inhibition at 40 µM with Leishmania donovani [1] was 100%. The “Ratio CC50/IC50” value in data set [2] is recorded as 7. Further, the IC50 in the data set with Leishmania donovani [3] amounted to 5.4 µM. For the same compound, the CC50 at 72 h in data set [4] came out at 37.4 µM.
`CC1=CCCC(C)(C)C1/C=C/C(=O)/C=C/c1ccc(-n2cncn2)cc1` (centres undefined): the inhibition at 40 µM with Leishmania donovani [1] was found to be 98.2%. Moreover, the “Ratio CC50/IC50” value in data set [2] came to 3. Moreover, in the data set on Leishmania donovani [3], the IC50 is 11.6 µM. The compound also gave a CC50 at 72 h in data set [4] of 38.5 µM.
As to `CC1=C(/C=C/C2=NN(c3ccccc3)C(c3ccc(-n4cncn4)cc3)C2)C(C)(C)CCC1` (centres undefined), in the data set on Leishmania donovani [1], the inhibition at 40 µM was found to be 100%. In data set [2], the “Ratio CC50/IC50” value is given as 18. In the data set with Leishmania donovani [5], the inhibition in vivo at 50 mg/kg came out at 79%. Moreover, the IC50 in the data set on Leishmania donovani [3] worked out at 6.4 µM. Besides, it took 112 µM to reach half-maximal cytotoxicity in data set [4] (CC50 at 72 h).
For `CCCCCCCCCCCCCCCCOP(=O)([O-])OCC[N+](C)(C)C` [MILTEFOSINE], the inhibition at 40 µM with Leishmania donovani [1] is 100%. Also, the “Ratio CC50/IC50” value in data set [2] amounted to 6. The IC50 in the data set with Leishmania donovani [3] amounted to 8.6 µM. In data set [4], it took 54.7 µM to reach half-maximal cytotoxicity (CC50 at 72 h).
